{"source": "paper PMC8929335", "about": "(Pharmacology Research & Perspectives, 2022)", "key": {"[1]": {"target": "MDR1 (Homo sapiens, UniProt P08183)", "sequence (P08183 whole entry)": "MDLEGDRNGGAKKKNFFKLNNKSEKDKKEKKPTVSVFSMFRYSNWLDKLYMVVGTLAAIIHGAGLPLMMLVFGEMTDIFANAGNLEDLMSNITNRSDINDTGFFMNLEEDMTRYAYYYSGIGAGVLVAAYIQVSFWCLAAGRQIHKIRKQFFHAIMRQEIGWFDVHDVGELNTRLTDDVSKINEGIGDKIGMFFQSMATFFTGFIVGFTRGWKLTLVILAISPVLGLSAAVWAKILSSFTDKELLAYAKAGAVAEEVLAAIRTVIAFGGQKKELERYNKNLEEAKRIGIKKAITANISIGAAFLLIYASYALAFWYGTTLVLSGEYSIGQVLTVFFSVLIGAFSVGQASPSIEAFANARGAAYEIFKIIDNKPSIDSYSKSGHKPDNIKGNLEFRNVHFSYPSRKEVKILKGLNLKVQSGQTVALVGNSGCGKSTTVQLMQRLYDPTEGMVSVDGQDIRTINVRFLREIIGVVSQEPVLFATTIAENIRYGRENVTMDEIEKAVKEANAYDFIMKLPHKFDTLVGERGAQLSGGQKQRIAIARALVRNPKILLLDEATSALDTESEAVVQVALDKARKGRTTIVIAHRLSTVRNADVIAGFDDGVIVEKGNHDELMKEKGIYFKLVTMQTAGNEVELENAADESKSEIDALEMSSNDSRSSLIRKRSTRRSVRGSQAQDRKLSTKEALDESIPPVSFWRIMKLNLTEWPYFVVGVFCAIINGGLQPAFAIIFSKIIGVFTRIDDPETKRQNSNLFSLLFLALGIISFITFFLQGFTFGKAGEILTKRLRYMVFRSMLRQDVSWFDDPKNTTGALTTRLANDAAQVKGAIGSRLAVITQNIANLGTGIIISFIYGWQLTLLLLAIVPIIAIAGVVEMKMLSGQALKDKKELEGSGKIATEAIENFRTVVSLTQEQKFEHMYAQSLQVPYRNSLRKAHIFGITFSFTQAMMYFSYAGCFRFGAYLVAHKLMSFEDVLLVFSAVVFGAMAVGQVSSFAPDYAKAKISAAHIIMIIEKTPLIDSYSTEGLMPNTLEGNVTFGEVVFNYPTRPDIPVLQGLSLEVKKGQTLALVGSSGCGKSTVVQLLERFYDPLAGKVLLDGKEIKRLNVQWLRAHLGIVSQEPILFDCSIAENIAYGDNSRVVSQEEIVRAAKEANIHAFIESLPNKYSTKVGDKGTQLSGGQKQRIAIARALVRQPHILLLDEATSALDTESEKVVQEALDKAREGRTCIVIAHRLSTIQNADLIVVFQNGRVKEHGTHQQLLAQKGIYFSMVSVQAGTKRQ", "experiment": "NIH MDR1-MDCKI transwell efflux assay", "type": "in vitro ADME"}, "[2]": {"experiment": "NHP brain-to-plasma Kp,uu experiment", "type": "in vivo, cynomolgus monkeys", "details": "cynomolgus, cynomolgus monkey, intravenous", "how_it_was_run": "(§1)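 Cynomolgus monkeys (six total) received a three‐compound cassette in 10% captisol in sterile water as a 15 min IV infusion via saphenous or cephalic vein. Plasma (vena cava, K₂EDTA), lumbar CSF after euthanasia, and excised brain were taken from 2 animals per time point at about 17, 30 and 60 min after infusion start. Samples were quantified by LC‐MS/MS after protein precipitation, and Kp,uu was calculated from unbound concentrations.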"}, "[3]": {"experiment": "MDCK A-B passive permeability", "type": "in vitro ADME, canine", "details": "dog", "how_it_was_run": "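MDCKII cells seeded at 60 000 cells/cm² on 1 µm pore transwell inserts and used on day 4. Test compound at 1 µM in HBSS added to donor, with 0.1% BSA in receiver. Donor sampled at 0 min; donor and receiver sampled at 90 min, 37°C, analysed by LC‐MS/MS. Papp = (dQ/dt)/(A×C0). Monolayer integrity confirmed by lucifer yellow A‐B <2%; recovery >70%.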"}, "[4]": {"experiment": "NHP brain tissue binding", "type": "in vitro ADME", "details": "monkey, brain homogenate", "how_it_was_run": "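Brain was homogenized in PBS at 1:3 (w:v) and dialysed against PBS in a rapid equilibrium dialysis device for 18 h at 37°C, 5% CO₂, shaking at 150 rpm. Samples were matrix‐matched, precipitated with acetonitrile containing internal standard, and analysed by LC‐MS/MS. fu = receiver/donor peak‐area ratio, corrected for dilution factor 4.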"}, "[5]": {"experiment": "NHP CSF-to-plasma Kp,uu experiment", "type": "in vivo, cynomolgus monkeys", "details": "cynomolgus, cynomolgus monkey, intravenous", "how_it_was_run": "as §1"}, "[6]": {"target": "T1, breast cancer resistance protein (BCRP) (Homo sapiens, UniProt Q9UNQ0)", "T1 sequence (Q9UNQ0 1-655)": "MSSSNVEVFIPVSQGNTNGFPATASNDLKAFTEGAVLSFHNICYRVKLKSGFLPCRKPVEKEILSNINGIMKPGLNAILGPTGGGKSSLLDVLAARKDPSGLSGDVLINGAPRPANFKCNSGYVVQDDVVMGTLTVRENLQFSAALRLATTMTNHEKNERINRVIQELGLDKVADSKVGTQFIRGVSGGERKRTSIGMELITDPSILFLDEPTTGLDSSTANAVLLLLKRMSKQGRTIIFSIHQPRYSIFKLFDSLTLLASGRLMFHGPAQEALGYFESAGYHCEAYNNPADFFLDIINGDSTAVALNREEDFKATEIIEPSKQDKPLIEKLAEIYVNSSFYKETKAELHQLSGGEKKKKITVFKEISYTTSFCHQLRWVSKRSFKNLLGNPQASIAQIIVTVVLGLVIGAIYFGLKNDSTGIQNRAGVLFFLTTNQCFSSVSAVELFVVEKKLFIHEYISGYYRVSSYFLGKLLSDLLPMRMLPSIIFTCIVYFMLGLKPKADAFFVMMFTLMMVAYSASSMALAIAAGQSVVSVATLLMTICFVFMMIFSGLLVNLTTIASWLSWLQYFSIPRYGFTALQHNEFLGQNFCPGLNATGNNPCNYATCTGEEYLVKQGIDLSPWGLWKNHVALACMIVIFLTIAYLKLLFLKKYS", "experiment": "BCRP transwell efflux ratio", "type": "in vitro ADME", "details": "B_A Papp (n = 3) / A_B Papp (n = 3)"}, "[7]": {"experiment": "NHP brain-to-plasma and CSF-to-plasma Kp,uu time course experiment", "type": "in vivo, cynomolgus monkeys", "details": "IV infusion for 15 min", "how_it_was_run": "as §1"}}, "data": [{"smiles": "C=C[C@H]1C[N@@]2CC[C@H]1C[C@@H]2[C@@H](O)c1ccnc2ccc(OC)cc12", "note": "[quinidine]", "values": [{"measurement": "ER in NIH MDR1 assay relative to current MDR1 assay", "setting": "[1]; NIH MDR1-MDCKI vs internal MDR1-MDCKII", "value": "more than 10 fold"}]}, {"smiles": "Cc1cc(=O)n(-c2ccccc2)n1C", "note": "[Antipyrine]", "values": [{"measurement": "Kp uu", "setting": "[2]", "value": 0.96}, {"measurement": "Papp A→B at 90 min, 1 µM", "setting": "[3]", "value": "32.8 ± 9", "unit": "×10⁻⁶ cm/s"}, {"measurement": "fraction unbound at 18 h", "setting": "[4]", "value": "~1"}, {"measurement": "Kp uu at 1 h", "setting": "[5]", "value": 1}, {"measurement": "BCRP ER", "setting": "[6]", "value": 0.9}, {"measurement": "Time for unbound brain concentration to reach equilibrium with unbound plasma concentration", "setting": "[7]", "value": "≤ 15", "unit": "min"}, {"measurement": "Time for lumbar CSF to equilibrate with plasma", "setting": "[7]; lumbar CSF", "value": "~ 1 h"}, {"measurement": "MDR1/BCRP substrate classification", "setting": "[1]; ER of 3 as cutoff to classify substrates", "value": "no MDR1/BCRP efflux transporter interactions"}, {"measurement": "efflux ratio at 90 min, 1 µM", "setting": "[1]; human, MDCK-MDR1", "value": 1}]}]}
